Lipid droplet – modulators of hepatic lipid droplet formation; inhibition, % at 6.5 µM; AML12 mouse hepatocytes, oleate lipid droplets, BODIPY imaging; 240,000 tested, 0.4% active; AID 1656;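 active means lipid droplet intensity inhibited by at least 50%, with more than 500 cells counted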
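Assay system: AML12 hepatocytes (mouse) / Also added: 100 µM oleic acid challenge / Times: overnight treatment with compound plus oleate / Detection: high-content imaging of BODIPY-stained droplets and DAPI nuclei / Evaluation: % inhibition of lipid droplet signal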
697 NFkB inh – lowers PMA/ionomycin-induced NF-kB signal in 697 B cells; 697 B-cell NF-kB luciferase reporter, 16 h; 330,000 tested, 0.33% active; inhibition, % at 4 µM; in the data active means inhibition above about 35%
Gli-Sufu block – blocks Gli-Sufu signaling in a luciferase reporter. Sufu-KO-LIGHT fibroblasts, Gli luciferase reporter luminescence. inhibition, % at 5 µM. 340,000 tested, 0.74% active. AID 588413;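 active means inhibition above about 55%, limit read from the data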;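 further: 0% = DMSO-treated cells and 100% = wells with medium but no cells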
Jurkat NFkB inh – inhibitors of the PMA/ionomycin-induced NF-kB reporter in Jurkat cells. PMA/ionomycin-induced NF-kB luciferase reporter, luminescence. inhibition, % at 4 µM. 330,000 tested, 0.53% active. AID 435003; in the data active means inhibition above about 50%
iPSC survival up – increases survival of single human iPS cells; hiPSC single-cell survival, ATPlite luminescence; 100% = ROCK inhibitor wells, 0% = DMSO; survival enhancement, % at 20 µM; 360,000 tested, 0.044% active; in the data active means survival enhancement above about 18%;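 further: cells exposed to compounds for 16 hours before the ATP read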
H9c2 TAG inh – inhibitors of triacylglycerol accumulation | H9c2 cells, Nile Red lipid (TAG) fluorescence; cells loaded with 200 µM oleic acid | inhibition, % at 12.5 µM | 230,000 tested, 0.66% active | AID 651582;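 active means pattern-corrected inhibition of lipid staining of at least 50% with the nuclear-stain viability signal not falling by more than 50%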;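 further: 0% = DMSO wells and 100% = triacsin C control wells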
Jurkat NFkB conf – lowers PMA/ionomycin-induced NF-kB signal in Jurkat cells; shares compounds with Jurkat NFkB inh; Jurkat NF-kB luciferase, 16 h; inhibition, % at 4 µM; 2,700 tested, 27% active;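 active means inhibition reaching about 45% at 4 µM in either replicate, limit read from the data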;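 further: plate controls were PMA/ionomycin stimulated DMSO wells for no effect and unstimulated DMSO wells for full effect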
* = called active by the depositor. An excerpt weighted towards active compounds, which were near 1.8% of everything screened.

Screening O=C(Nc1cccc(O)c1)c1cc(-c2cccs2)on1 returned Lipid droplet 2, 697 NFkB inh 13, Gli-Sufu block -13, Jurkat NFkB inh -152, iPSC survival up -1 and Jurkat NFkB conf -36.
For COc1ccc(S(=O)(=O)N2c3cc(C)ccc3OCC2C(C)(C)C)cc1 (stereo unspecified) the results were 697 NFkB inh -50, Gli-Sufu block 9, Jurkat NFkB inh 51*, iPSC survival up 4, H9c2 TAG inh 44 and Jurkat NFkB conf 17.
For CN1CCc2c(c3ccccc3n2Cc2ccccc2)C1 the results were 697 NFkB inh -22, Gli-Sufu block -3, Jurkat NFkB inh -4, iPSC survival up 0 and H9c2 TAG inh 8.
`COc1cc2c(cc1OC)C(COc1ccc([N+](=O)[O-])cc1)N(C(C)=O)CC2` (stereo unspecified) gave Lipid droplet 9, 697 NFkB inh -42, Gli-Sufu block 4, Jurkat NFkB inh 68*, iPSC survival up 1 and Jurkat NFkB conf 24.
Screening CC(Sc1nc(N)cc(=O)[nH]1)C(=O)Nc1ccc(N2CCOCC2)cc1 (stereo unspecified) returned iPSC survival up -3 and H9c2 TAG inh 5.
`CC(C)c1ccc(O)c(NC(=S)NC(=O)CCc2ccccc2)c1` gave Lipid droplet 0, 697 NFkB inh -3, Gli-Sufu block 0, Jurkat NFkB inh -10, iPSC survival up 1 and H9c2 TAG inh 9.
S=c1nc(-c2ccccn2)c(-c2ccccn2)n[nH]1 was read as iPSC survival up 2.
`COc1ccc(/C=N/NC(=O)c2c(C)nc3ccc(Br)cn23)cc1OC` gave Lipid droplet -15, 697 NFkB inh -5, Gli-Sufu block -13, Jurkat NFkB inh 22, iPSC survival up -1 and H9c2 TAG inh 14.
Screening Cn1c(N2CCN(C(=O)NCc3ccccc3)CC2)nc2ccccc21 returned 697 NFkB inh 4, Gli-Sufu block 10, Jurkat NFkB inh 6, iPSC survival up -1 and H9c2 TAG inh -30.
Screening c1ccc(CN2CCC(Nc3ncnc4sccc34)CC2)cc1 returned Lipid droplet 5, 697 NFkB inh -11, Gli-Sufu block -15, Jurkat NFkB inh 58*, iPSC survival up -1, H9c2 TAG inh -6 and Jurkat NFkB conf 35.
For Cn1c(=O)cc(SCC(=O)N2CCN(Cc3ccc4c(c3)OCO4)CC2)c2ccccc21 the results were 697 NFkB inh 12, Gli-Sufu block 13, Jurkat NFkB inh 1, iPSC survival up -3 and H9c2 TAG inh 5.
Screening CN1CCSc2ccc(C(=O)Nc3cccc(F)c3)cc21 returned Lipid droplet 1, 697 NFkB inh -1, Gli-Sufu block -49, Jurkat NFkB inh -153, iPSC survival up -1, H9c2 TAG inh -1 and Jurkat NFkB conf -15.
Screening COc1ccc(CCNC(=O)C(=O)NCC2CCCN2S(=O)(=O)c2ccccc2)cc1 (stereo unspecified) returned 697 NFkB inh -5, Gli-Sufu block -18, Jurkat NFkB inh 10, iPSC survival up 1 and H9c2 TAG inh 5.
Screening O=C(Nc1cccc(Cl)c1)c1ccccc1 returned 697 NFkB inh -77, Gli-Sufu block -26, Jurkat NFkB inh -80, iPSC survival up -3 and H9c2 TAG inh -14.
For C=C1C(=O)[C@@]23[C@H](O)C[C@@H]4C(C)(C)CC[C@H](O)[C@@]4(C)[C@@H]2CC[C@@H]1[C@H]3O the results were Lipid droplet -6, 697 NFkB inh -99, Gli-Sufu block 80*, Jurkat NFkB inh 71*, iPSC survival up -6, H9c2 TAG inh 14 and Jurkat NFkB conf 37.
For COc1cccc(NC(=O)c2cc3ccccc3o/c2=N\O)c1 the results were Lipid droplet 10, 697 NFkB inh -129, Gli-Sufu block -94, Jurkat NFkB inh -159, iPSC survival up -1 and Jurkat NFkB conf -130.
`Cc1cc(C(=O)COC(=O)c2n[nH]c3ccccc23)c(C)n1C` gave Lipid droplet -2, 697 NFkB inh -138, Gli-Sufu block -88, Jurkat NFkB inh -133, iPSC survival up -4 and H9c2 TAG inh 43.
`CCc1[nH]c(=S)c(C#N)c2c1CCCC2` gave Lipid droplet 8, 697 NFkB inh 10, Gli-Sufu block -2, Jurkat NFkB inh 11, iPSC survival up 0 and H9c2 TAG inh -19.
Screening Cc1ccc(-c2onc3ccc(C(=O)O)cc23)cc1 returned 697 NFkB inh -56, Gli-Sufu block -17, Jurkat NFkB inh 52*, iPSC survival up 0 and Jurkat NFkB conf -1.
CCn1c(C)[n+](Cc2ccccc2)c2ccc(Cl)cc21 was read as Lipid droplet -11, 697 NFkB inh -21, Gli-Sufu block 27, Jurkat NFkB inh -7, iPSC survival up -1 and H9c2 TAG inh 10.
COc1ccc(S(=O)(=O)N(C)C[C@H]2OCCCC[C@H](C)Oc3ccc(N(C)C)cc3C(=O)N([C@H](C)CO)C[C@@H]2C)cc1 was read as iPSC survival up -3 and H9c2 TAG inh 15.
`COc1ccccc1C(NC(=O)C1CCN(CCOc2ccccc2)CC1)c1ccccn1` (stereo unspecified) gave iPSC survival up -1 and H9c2 TAG inh 8.
Screening Cc1cccc(Nc2nc(N)nc(CCl)n2)c1C returned Lipid droplet 2, 697 NFkB inh 34, Gli-Sufu block 81*, Jurkat NFkB inh 88*, iPSC survival up -1, H9c2 TAG inh 80* and Jurkat NFkB conf 24.
CC1CN(C(=O)c2ccc(NS(=O)(=O)c3ccc(F)c(F)c3)cc2)CC(C)O1 (stereo unspecified) was read as 697 NFkB inh -10, Gli-Sufu block -2, Jurkat NFkB inh -2, iPSC survival up 0 and H9c2 TAG inh -11.
Screening CCOc1cc(N2CCOCC2)c(OCC)cc1NC(=O)c1ccc(OC(C)C)cc1 returned Lipid droplet 24, 697 NFkB inh -15, Gli-Sufu block 2, Jurkat NFkB inh -4, iPSC survival up 0 and H9c2 TAG inh 15.
`Cc1ccc(-n2nnnc2-c2cnc3ccc(Cl)cc3c2-c2ccccc2)cc1` gave 697 NFkB inh -7, Gli-Sufu block 5, Jurkat NFkB inh 59*, iPSC survival up 2, H9c2 TAG inh 11 and Jurkat NFkB conf 22.
Screening O=C(COc1ccccc1-c1ccccc1)NNC(=O)NC1CCCCC1 returned Lipid droplet -24, 697 NFkB inh -6, Gli-Sufu block 3, Jurkat NFkB inh 12, iPSC survival up -3 and H9c2 TAG inh 4.
Screening Oc1cc(Nc2ccccc2)cc2cccnc12 returned 697 NFkB inh 0, Gli-Sufu block 9, Jurkat NFkB inh 4, iPSC survival up 2 and H9c2 TAG inh 5.
Screening COc1ccc(Cn2c(SCc3ccc(C)cc3)nc3cc(OC)c(OC)cc3c2=N)cc1Cl returned Lipid droplet -16, 697 NFkB inh 15, Gli-Sufu block 30, Jurkat NFkB inh 64*, iPSC survival up -5 and Jurkat NFkB conf 63*.

Screening data from PubChem.
